For assay [1], the target named is T1, Glycogen synthase kinase-3 beta (Homo sapiens, UniProt P49841). The experiment in a line: Inhibition of human recombinant N-terminal His6-tagged human GSK-3beta expressed in Baculovirus infected SF9 cells using prephosphorylated-GS2 polypeptide as substrate after 30 mins by kinase-Glo reagent based luminescence assay. The method in brief:
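GSK-3β was incubated with ATP and GS-2 substrate with or without compound. ATP remaining after the kinase reaction was quantified by Kinase-Glo luminescence. IC50 is the mean of triplicate experiments.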
(Kinase-Glo reads ATP consumption through a luciferase reaction.)
Target sequence in this assay (P49841 whole entry): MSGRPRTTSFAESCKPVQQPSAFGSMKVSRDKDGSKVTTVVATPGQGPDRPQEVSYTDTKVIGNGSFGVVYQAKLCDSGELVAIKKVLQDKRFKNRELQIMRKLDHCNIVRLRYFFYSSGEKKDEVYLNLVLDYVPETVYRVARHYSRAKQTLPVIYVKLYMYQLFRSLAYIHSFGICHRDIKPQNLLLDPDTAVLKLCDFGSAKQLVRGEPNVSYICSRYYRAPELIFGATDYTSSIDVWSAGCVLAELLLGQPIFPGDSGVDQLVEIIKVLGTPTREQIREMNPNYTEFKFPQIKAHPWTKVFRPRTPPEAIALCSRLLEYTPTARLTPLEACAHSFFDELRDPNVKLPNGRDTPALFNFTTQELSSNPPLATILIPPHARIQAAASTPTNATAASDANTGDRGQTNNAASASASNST

In assay [2] the target is Mast/stem cell growth factor receptor Kit (Homo sapiens) (UniProt P10721). Description: Inhibition of human c-KIT at 100 uM. The essentials:
(§1)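 Kinase selectivity panel run at 100 μM inhibitor. Activity is reported as % inhibition, the mean of two independent experiments.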

Assay [3] has as its target Fibroblast growth factor receptor 1 (Homo sapiens) (UniProt P11362). The experiment in a line: Inhibition of human FGFR1 at 100 uM. The essentials: as §1
The target in assay [4] is T1, Glycogen synthase kinase-3 beta. Description: Non-ATP competitive inhibition of recombinant N-terminal His6-tagged human GSK-3beta expressed in Baculovirus infected SF9 cells at 20 to 30 uM using prephosphorylated-GS2 polypeptide as substrate after 30 mins by kinase-Glo reagent based luminescence assay. The method in brief:
(§2)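 Kinetic analysis used the same Kinase-Glo GSK-3β assay. Inhibitor was tested at fixed concentrations while one substrate (ATP or GS-2) was held constant and the other varied, and the data were plotted as double-reciprocal plots.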
Target sequence in this assay (P49841 whole entry, looked up): as the sequence (P49841 whole entry) above

Assay [5] concerns the target Proto-oncogene tyrosine-protein kinase receptor Ret (Homo sapiens) (UniProt P07949). The experiment in a line: Inhibition of human RET at 100 uM.
Assay [6] has as its target Platelet-derived growth factor receptor beta (Homo sapiens) (UniProt P09619). The experiment in a line: Inhibition of human PDGFRbeta at 100 uM. The essentials:
as §1

In assay [7] the test system is Mus musculus. The experiment in a line: Anti-inflammatory activity in C57BL/6 mouse lung injury model assessed reduction in lung tissue damage at 80 uM, ip administered 12 hrs prior to LPS challenge and measured after 24 hrs by Hematoxylin and eosin staining-based light microscopic analysis. Details: scale not given: the % may be the effect or the level left. The assay is classed as functional. The method in brief: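 C57BL/6 mice received compound (80 μM) or PBS ip, followed 12 h later by LPS (10 mg/kg ip). At 24 h after LPS, lungs were fixed, embedded, sectioned and H&E stained. Hemorrhage, edema, interstitial inflammatory cell infiltration, hyaline membrane and atelectasis were each graded 0–4 to give an injury score. Mean ± SEM, n = 5 mice.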

In assay [8] the test system is Mus musculus. Description: In vivo inhibition of GSK-3beta in C57BL/6 mouse lung injury model assessed as upregulation of SIRT1 expression in lung at 80 uM, ip administered 12 hrs prior to LPS challenge and measured after 24 hrs by Western blot analysis relative to control. Type of assay: functional. The essentials:
(§3)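 Mice were pretreated ip with compound (80 μM) or PBS, and LPS (10 mg/kg ip) was given 12 h later. Lungs were collected 24 h post-LPS, and p-GSK-3β and SIRT1 were detected by Western blot. Values are means ± SE of 4 independent experiments.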

Assay [9] has as its target Protein kinase C alpha type (Homo sapiens) (UniProt P17252). Description: Inhibition of human PKCalpha at 100 uM. The essentials: as §1
Assay [10] concerns the target Casein kinase 2 (Homo sapiens) (UniProt P67870+P68400+P19784+Q8NEV1). The experiment in a line: Inhibition of human CK2 at 100 uM. Type of assay: protein assay. The essentials: as §1
Assay [11] deals with Proto-oncogene tyrosine-protein kinase Src (Homo sapiens) (UniProt P12931). The settings on record: at 100 µM.
Sequence of Proto-oncogene tyrosine-protein kinase Src (Homo sapiens) (P12931 2-536 limits assumed): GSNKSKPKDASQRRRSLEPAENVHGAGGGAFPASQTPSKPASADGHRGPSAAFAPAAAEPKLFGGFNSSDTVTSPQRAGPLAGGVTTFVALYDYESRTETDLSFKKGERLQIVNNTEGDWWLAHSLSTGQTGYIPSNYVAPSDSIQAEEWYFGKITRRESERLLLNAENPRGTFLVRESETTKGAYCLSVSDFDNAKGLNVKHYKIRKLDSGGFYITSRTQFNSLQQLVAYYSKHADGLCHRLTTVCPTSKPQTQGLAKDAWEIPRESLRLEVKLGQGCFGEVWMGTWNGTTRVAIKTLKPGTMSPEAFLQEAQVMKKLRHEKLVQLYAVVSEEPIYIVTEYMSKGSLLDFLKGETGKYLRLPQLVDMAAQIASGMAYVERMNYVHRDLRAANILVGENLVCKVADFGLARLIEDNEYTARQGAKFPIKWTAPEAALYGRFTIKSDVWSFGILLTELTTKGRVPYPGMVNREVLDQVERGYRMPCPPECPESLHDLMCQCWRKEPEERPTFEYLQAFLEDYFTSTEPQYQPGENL
Assay [12] relates to Mus musculus. Description: Anti-inflammatory activity in C57BL/6 mouse lung injury model assessed as inhibition of IL-1beta mRNA expression level at 80 uM, ip administered 12 hrs prior to LPS challenge and measured after 24 hrs by qRT-PCR analysis. The assay is classed as functional. On the technique in general: Quantitative PCR measures a nucleic acid by following its amplification.

The target in assay [13] is Vascular endothelial growth factor receptor 2 (Homo sapiens) (UniProt P35968). Description: Inhibition of human KDR at 100 uM. The method in brief: as §1
Assay [14] concerns the target Tyrosine-protein kinase ABL1 (Homo sapiens) (UniProt P00519). The settings on record: at 100 µM.
The target of assay [15] is Vascular endothelial growth factor receptor 1 (Homo sapiens) (UniProt P17948). Description: Inhibition of human Flt1 at 100 uM. The method in brief: as §1
The subject of assay [16] is Mus musculus. Description: Anti-inflammatory activity in C57BL/6 mouse lung injury model assessed as inhibition of IL-6 mRNA expression level at 80 uM, ip administered 12 hrs prior to LPS challenge and measured after 24 hrs by qRT-PCR analysis. Type of assay: functional.
Assay [17] has as its target Cyclin-dependent kinase 1 (Homo sapiens) (UniProt P06493). Description: Inhibition of human CDK1 at 100 uM. The method in brief:
as §1

Assay [18] is filed under the species Homo sapiens. Description: Inhibition of human PKA at 100 uM. The essentials: as §1
The subject of assay [19] is Mus musculus. The experiment in a line: In vivo inhibition of GSK-3beta in C57BL/6 mouse lung injury model assessed as upregulation of LPS-induced phosphorylation at Ser9 residue in lung at 80 uM, ip administered 12 hrs prior to LPS challenge and measured after 24 hrs by Western blot analysis relative to control. Type of assay: functional. The essentials:
as §3
A general note: In western blotting, separated proteins are transferred to a membrane and probed.

In assay [20] the target is Platelet-derived growth factor receptor alpha (Homo sapiens) (UniProt P16234). Description: Inhibition of human PDGFRalpha at 100 uM. The method in brief:
as §1

The target in assay [21] is T1, Glycogen synthase kinase-3 beta. The experiment in a line: Non-ATP competitive inhibition of recombinant N-terminal His6-tagged human GSK-3beta expressed in Baculovirus infected SF9 cells at 15 to 25 uM using prephosphorylated-GS2 polypeptide as substrate after 30 mins by kinase-Glo reagent based luminescence assay. The essentials: as §2
Target sequence in this assay (P49841 whole entry, looked up): as the sequence (P49841 whole entry) above
The target of assay [22] is Receptor tyrosine-protein kinase erbB-4 (Homo sapiens) (UniProt Q15303). Description: Inhibition of human ErbB4 at 100 uM. The method in brief: as §1

One may read the IC50 as the concentration that inhibits the measured activity by half. One may read the inhibition as the relative decrease from the control value, in per cent.

Activity calls are given as the source filed them. The rule behind the calls is not given here. Where only a bound is given, the exact number is not on record here.

Sequence of Cyclin-dependent kinase 1 (Homo sapiens) (P06493 whole entry, looked up): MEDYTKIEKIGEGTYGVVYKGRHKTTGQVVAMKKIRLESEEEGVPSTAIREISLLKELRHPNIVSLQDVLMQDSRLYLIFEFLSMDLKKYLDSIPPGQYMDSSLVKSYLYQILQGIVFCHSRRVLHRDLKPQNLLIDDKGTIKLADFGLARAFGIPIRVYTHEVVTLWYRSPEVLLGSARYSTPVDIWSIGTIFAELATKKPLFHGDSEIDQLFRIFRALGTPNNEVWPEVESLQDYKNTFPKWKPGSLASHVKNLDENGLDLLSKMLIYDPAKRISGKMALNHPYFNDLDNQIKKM
Sequence of Proto-oncogene tyrosine-protein kinase receptor Ret (Homo sapiens) (P07949 whole entry): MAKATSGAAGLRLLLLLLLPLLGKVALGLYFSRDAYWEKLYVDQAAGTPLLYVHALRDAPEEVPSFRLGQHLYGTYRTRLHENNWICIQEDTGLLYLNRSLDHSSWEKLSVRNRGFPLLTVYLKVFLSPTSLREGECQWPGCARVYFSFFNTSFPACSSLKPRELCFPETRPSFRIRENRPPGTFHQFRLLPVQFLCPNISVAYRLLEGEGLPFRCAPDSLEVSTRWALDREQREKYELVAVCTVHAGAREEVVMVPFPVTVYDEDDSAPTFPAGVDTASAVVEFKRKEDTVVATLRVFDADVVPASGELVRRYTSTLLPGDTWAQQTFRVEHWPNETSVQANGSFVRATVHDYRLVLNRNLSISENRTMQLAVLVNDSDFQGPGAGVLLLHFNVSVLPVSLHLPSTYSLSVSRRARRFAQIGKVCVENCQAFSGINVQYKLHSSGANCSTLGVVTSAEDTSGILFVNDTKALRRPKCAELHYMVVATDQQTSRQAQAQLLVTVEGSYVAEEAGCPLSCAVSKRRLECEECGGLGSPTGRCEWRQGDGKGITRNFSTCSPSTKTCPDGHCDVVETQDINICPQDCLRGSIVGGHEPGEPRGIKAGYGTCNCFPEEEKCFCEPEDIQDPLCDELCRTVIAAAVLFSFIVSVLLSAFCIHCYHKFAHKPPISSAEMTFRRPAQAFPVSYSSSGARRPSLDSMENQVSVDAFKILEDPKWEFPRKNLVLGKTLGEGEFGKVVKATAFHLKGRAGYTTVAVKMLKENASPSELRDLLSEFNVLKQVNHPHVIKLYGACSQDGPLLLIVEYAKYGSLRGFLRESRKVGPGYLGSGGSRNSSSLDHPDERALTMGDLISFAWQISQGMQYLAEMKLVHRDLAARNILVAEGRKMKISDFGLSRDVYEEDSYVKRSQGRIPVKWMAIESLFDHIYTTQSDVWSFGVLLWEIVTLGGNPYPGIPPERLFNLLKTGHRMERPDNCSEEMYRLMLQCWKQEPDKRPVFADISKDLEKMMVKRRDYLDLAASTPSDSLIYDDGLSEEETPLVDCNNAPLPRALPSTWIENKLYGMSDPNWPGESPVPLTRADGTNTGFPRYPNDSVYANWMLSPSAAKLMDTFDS
Sequence of Tyrosine-protein kinase ABL1 (Homo sapiens) (P00519 whole entry): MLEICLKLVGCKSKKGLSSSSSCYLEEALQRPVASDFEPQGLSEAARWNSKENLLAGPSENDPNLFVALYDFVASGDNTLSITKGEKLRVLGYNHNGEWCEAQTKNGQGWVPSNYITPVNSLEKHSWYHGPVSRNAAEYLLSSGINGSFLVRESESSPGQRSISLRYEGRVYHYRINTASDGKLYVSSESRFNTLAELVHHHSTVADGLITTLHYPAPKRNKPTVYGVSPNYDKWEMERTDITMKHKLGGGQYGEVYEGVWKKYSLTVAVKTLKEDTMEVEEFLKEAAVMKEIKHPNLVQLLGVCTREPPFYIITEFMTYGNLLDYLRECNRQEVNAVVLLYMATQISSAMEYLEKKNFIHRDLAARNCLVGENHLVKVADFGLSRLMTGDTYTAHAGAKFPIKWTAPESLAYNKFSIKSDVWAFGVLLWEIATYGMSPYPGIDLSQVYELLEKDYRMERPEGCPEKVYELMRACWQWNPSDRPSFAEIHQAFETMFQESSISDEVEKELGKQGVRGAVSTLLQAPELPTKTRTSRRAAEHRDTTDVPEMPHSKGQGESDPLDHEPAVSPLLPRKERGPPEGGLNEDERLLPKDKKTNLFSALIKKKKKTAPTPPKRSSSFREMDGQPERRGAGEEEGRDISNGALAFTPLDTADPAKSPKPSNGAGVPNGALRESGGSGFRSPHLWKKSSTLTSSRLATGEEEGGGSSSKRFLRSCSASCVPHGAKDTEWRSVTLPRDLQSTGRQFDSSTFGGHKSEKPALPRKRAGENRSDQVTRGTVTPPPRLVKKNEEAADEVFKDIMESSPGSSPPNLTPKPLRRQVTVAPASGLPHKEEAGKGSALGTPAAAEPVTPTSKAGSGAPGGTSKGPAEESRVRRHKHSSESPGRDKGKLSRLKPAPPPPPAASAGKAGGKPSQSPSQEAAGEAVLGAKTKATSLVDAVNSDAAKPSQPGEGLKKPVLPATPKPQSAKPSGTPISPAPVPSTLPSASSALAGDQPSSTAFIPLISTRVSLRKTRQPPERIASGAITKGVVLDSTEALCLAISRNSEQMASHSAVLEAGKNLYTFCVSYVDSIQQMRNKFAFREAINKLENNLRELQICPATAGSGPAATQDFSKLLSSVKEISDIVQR
Sequence of Fibroblast growth factor receptor 1 (Homo sapiens) (P11362 22-822 limits assumed): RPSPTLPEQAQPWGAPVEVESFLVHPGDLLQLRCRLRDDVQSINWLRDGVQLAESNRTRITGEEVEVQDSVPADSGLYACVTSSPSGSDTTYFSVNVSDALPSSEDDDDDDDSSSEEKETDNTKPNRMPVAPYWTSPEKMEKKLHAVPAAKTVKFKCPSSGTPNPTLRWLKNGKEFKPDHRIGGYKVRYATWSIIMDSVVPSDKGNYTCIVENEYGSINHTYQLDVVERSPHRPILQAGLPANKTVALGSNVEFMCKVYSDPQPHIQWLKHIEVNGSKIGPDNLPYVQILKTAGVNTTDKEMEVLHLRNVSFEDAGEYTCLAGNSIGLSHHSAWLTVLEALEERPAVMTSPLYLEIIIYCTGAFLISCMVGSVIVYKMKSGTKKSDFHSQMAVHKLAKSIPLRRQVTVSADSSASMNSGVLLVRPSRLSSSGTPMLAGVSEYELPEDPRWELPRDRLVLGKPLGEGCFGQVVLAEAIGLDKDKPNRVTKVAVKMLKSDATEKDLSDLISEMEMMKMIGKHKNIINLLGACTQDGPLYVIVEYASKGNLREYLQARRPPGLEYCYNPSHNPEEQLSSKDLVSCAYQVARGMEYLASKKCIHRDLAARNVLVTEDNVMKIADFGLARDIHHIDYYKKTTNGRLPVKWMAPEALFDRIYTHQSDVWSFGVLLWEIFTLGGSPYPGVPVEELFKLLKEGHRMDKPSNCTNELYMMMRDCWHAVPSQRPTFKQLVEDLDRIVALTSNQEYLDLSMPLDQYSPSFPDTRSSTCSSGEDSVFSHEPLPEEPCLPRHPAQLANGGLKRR

Consider `Cc1ccc(CNC(=O)c2ccc(C3CC(=O)N(Cc4ccccc4[N+](=O)[O-])c4ccccc4S3)cc2)cc1` (stereo unspecified), for which the IC50 in [1] came out at 18 µM.

For the compound `O=C(NCc1ccc(Br)cc1)c1ccc(C2CC(=O)N(Cc3ccccc3[N+](=O)[O-])c3ccccc3S2)cc1` (stereo unspecified), in assay [1], the IC50 was found to be 25 µM.

`O=C(NCc1ccc(Cl)cc1)c1ccc(C2CC(=O)N(Cc3ccccc3[N+](=O)[O-])c3ccccc3S2)cc1` (stereo unspecified): the IC50 in [1] was found to be 33 µM.

Consider `COC(=O)c1ccccc1C1CC(=O)N(Cc2ccccc2[N+](=O)[O-])c2ccccc2S1` (stereo unspecified), for which the IC50 in [1] worked out at 80 µM.

For `CS(=O)(=O)Nc1ccccc1CN1C(=O)CC(c2ccc(C(=O)NCc3cccc(Cl)c3)cc2)Sc2ccccc21` (stereo unspecified), in [1], the IC50 stood at 17 µM.

For the compound `O=C(c1ccc(C2CC(=O)N(Cc3ccccc3[N+](=O)[O-])c3ccccc3S2)cc1)N1CCCCC1` (stereo unspecified), in assay [1], the IC50 was 49 µM.

`N#Cc1ccc(C2CC(=O)N(Cc3ccccc3[N+](=O)[O-])c3ccccc3S2)cc1` (stereo unspecified): the IC50 in assay [1] was determined as 45 µM.

Regarding `O=C(NC1CCCCC1)c1ccc(C2CC(=O)N(Cc3ccccc3[N+](=O)[O-])c3ccccc3S2)cc1` (stereo unspecified), the IC50 in [1] came to 32 µM.

As for `CCN(CC)CCNC(=O)c1c(C)[nH]c(/C=C2\C(=O)Nc3ccc(F)cc32)c1C`, the inhibition in assay [2] turned out to be 49.4%.

In the case of `O=C(NC1CC1)c1ccc(C2CC(=O)N(Cc3ccccc3[N+](=O)[O-])c3ccccc3S2)cc1` (stereo unspecified), the IC50 in [1] was over 100 µM.

`NC(=O)c1ccccc1CN1C(=O)CC(c2ccc(C(=O)NCc3ccccc3)cc2)Sc2ccccc21` (stereo unspecified): the IC50 in [1] was found to be 100 µM.

For `CCCCNC(=O)c1ccc(C2CC(=O)N(Cc3ccccc3[N+](=O)[O-])c3ccccc3S2)cc1` (stereo unspecified), the IC50 in [1] stood at 22 µM.

With `O=C(NCc1ccccn1)c1ccc(C2CC(=O)N(Cc3ccccc3[N+](=O)[O-])c3ccccc3S2)cc1` (stereo unspecified), in assay [1], the IC50 turned out to be 75 µM.

On to `O=C(NCc1ccccc1F)c1ccc(C2CC(=O)N(Cc3ccccc3[N+](=O)[O-])c3ccccc3S2)cc1` (stereo unspecified), for which, in assay [1], the IC50 turned out to be 20 µM.

Consider `CS(=O)(=O)c1cccc(N2C(=O)CC(c3ccc(C(=O)NCc4cccc(Cl)c4)cc3)Sc3ccccc32)c1` (stereo unspecified), for which the IC50 in assay [1] was determined as 18 µM.

Take `O=C1CC(c2ccc(-c3ccccc3)cc2)Sc2ccccc2N1Cc1ccccc1[N+](=O)[O-]` (stereo unspecified): the IC50 in assay [1] was 51 µM.

Regarding `O=C1CC(c2ccc(C(=O)NCc3cccc(Cl)c3)cc2)Sc2ccccc2N1` (stereo unspecified), the inhibition in assay [3] was 5.4%; in assay [5], 18.5%; in [6] it was 41.2%; in [9] it was 2%; in assay [10], -6%; in [11], 0%. Also, the inhibition in [13] was 8.7%; in assay [14], 46.6%; in [15] it was 8.9%; in [17], 22%; in assay [18] it was -7%. Further, in assay [4], the inhibition entry was “Active”. In addition, the Activity in [7] is 49%. The “fold change (FC)” value in assay [8] came to 1.34. Moreover, the figures for the “inhibition (INH)” value in [12] and in assay [16] were 28.84% and 24.35%, respectively. Besides, the IC50 in [1] stood at 25 µM.

For the compound `O=C(NCc1cccc(F)c1)c1ccc(C2CC(=O)N(Cc3ccccc3[N+](=O)[O-])c3ccccc3S2)cc1` (stereo unspecified), the IC50 in assay [1] is 19 µM.

For the compound `Cc1ccc(C2CC(=O)N(Cc3ccccc3[N+](=O)[O-])c3ccccc3S2)cc1` (stereo unspecified), the IC50 in [1] amounted to 20 µM.

Consider `CC(C)(C)NC(=O)c1ccc(C2CC(=O)N(Cc3ccccc3[N+](=O)[O-])c3ccccc3S2)cc1` (stereo unspecified), for which the IC50 in assay [1] is 48 µM.

Consider `COC(=O)c1cccc(C2CC(=O)N(Cc3ccccc3[N+](=O)[O-])c3ccccc3S2)c1` (stereo unspecified), for which the IC50 in assay [1] was found to be 66 µM.

On to `CN1CCN(C(=O)c2ccc(C3CC(=O)N(Cc4ccccc4[N+](=O)[O-])c4ccccc4S3)cc2)CC1` (stereo unspecified), for which the IC50 in assay [1] was over 100 µM.

Take `CCN(CC)C(=O)c1ccc(C2CC(=O)N(Cc3ccccc3[N+](=O)[O-])c3ccccc3S2)cc1` (stereo unspecified): the IC50 in [1] is 90 µM.

For `COc1ccc(CNC(=O)c2ccc(C3CC(=O)N(Cc4ccccc4[N+](=O)[O-])c4ccccc4S3)cc2)cc1` (stereo unspecified), the IC50 in assay [1] worked out at 27 µM.

Take `O=C(NCCc1ccccc1)c1ccc(C2CC(=O)N(Cc3ccccc3[N+](=O)[O-])c3ccccc3S2)cc1` (stereo unspecified): the IC50 in [1] was determined as 21 µM.

On to `O=C(NCc1ccc(F)cc1)c1ccc(C2CC(=O)N(Cc3ccccc3[N+](=O)[O-])c3ccccc3S2)cc1` (stereo unspecified), for which, in [1], the IC50 was found to be 18 µM.

As to `O=C(NCc1ccco1)c1ccc(C2CC(=O)N(Cc3ccccc3[N+](=O)[O-])c3ccccc3S2)cc1` (stereo unspecified), the IC50 in [1] worked out at 27 µM.

`O=C(Nc1ccccn1)c1ccc(C2CC(=O)N(Cc3ccccc3[N+](=O)[O-])c3ccccc3S2)cc1` (stereo unspecified): in assay [1], the IC50 was found to be 35 µM.

For the compound `O=C(NCc1cccc(Cl)c1)c1ccc(C2CC(=O)N(Cc3ccccc3[N+](=O)[O-])c3ccccc3S2)cc1` (stereo unspecified), in [1], the IC50 came out at 35 µM.

In the case of `O=C(NCc1ccccc1)c1ccc(C2CC(=O)N(Cc3ccccc3[N+](=O)[O-])c3ccccc3S2)cc1` (stereo unspecified), the inhibition in assay [3] was 13.5%; in assay [5] it was 68%; in assay [6], 5.5%; in [9], 12%; in assay [10], 20%; in assay [20], 7.2%. The inhibition in assay [11] was found to be 7.2%; in assay [14], 0%; in [15], 6.8%; in [2], 28%; in assay [17] it was 16%; in assay [18], 0%. In [22], the inhibition amounted to 12.2%. In addition, the “fold change (FC)” value in [19] is reported as 1.42; in assay [8], 1.93. Further, the Activity in assay [7] came to 65%. In addition, the figures for the “inhibition (INH)” value in assay [12] and in assay [16] were 43.18% and 38.16%, respectively. In assay [1], the IC50 was 28 µM. For the same compound, the inhibition result in assay [21] was “Active”.

Consider `COC(=O)c1ccc(C2CC(=O)N(Cc3ccccc3[N+](=O)[O-])c3ccccc3S2)cc1` (stereo unspecified), for which the IC50 in assay [1] is 35 µM.

The values above are taken from ChEMBL document CHEMBL4270659, “Discovery and anti-inflammatory evaluation of benzothiazepinones (BTZs) as novel non-ATP competitive inhibitors of glycogen synthase kinase-3β (GSK-3β)” (Bioorg Med Chem, 2018).
